# From ChEMBL document CHEMBL1124289, “6-(Alkylamino)-9-benzyl-9H-purines. A new class of anticonvulsant agents” (1988)
# Test system: Rattus norvegicus
# Experiment: Ability to protect Sprague-Dawley male rats against maximal electroshock-induced seizures (MES) per orally; Inhibition at 25 mg/kg
# Assay type: functional
# Details: po
# Method in brief: (§1)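 Male Sprague-Dawley rats dosed with compound as a solution or fine dispersion in water or 5% methylcellulose, then given maximal electroshock. Protection means abolition of the hind-limb extensor component.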
row,SMILES,inhibition in vivo at 25 mg/kg
1,OCCNc1ncnc2c1ncn2Cc1ccccc1,17%

# Test system: Rattus norvegicus
# Experiment: Protective effects in maximal electroshock induced seizures in rats following i.p. administration.
# Assay type: functional
# Details: ip
# Method in brief: (§2)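 Male Sprague-Dawley rats, compound given orally or ip as a solution or fine dispersion in water or 5% methylcellulose before maximal electroshock. ED50 is the dose protecting 50% against hind-limb extension, by the Miller–Tainter method. Either ≥12 animals per dose at four doses (with standard error) or three doses with six animals per point.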
row,SMILES,ED50
1,CN(C)c1ncnc2c1ncn2Cc1ccccc1,6 mg/kg
2,CN(C)c1ncnc2c1ncn2Cc1ccccc1F,8.8 mg/kg
3,CNc1ncnc2c1ncn2Cc1ccccc1,5 mg/kg
4,CN(C)c1ncnc2c1ncn2Cc1ccc(N)cc1,25 mg/kg
5,Cc1ccccc1Cn1cnc2c(N(C)C)ncnc21,9 mg/kg
6,COc1ncnc2c1ncn2Cc1ccccc1 [9-BENZYL-6-METHOXY-9H-PURINE],10 mg/kg
7,CN(C)c1ncnc2c1ncn2Cc1cccc(Cl)c1,4.5 mg/kg
8,Cc1cccc(Cn2cnc3c(N(C)C)ncnc32)c1,25 mg/kg
9,CN(C)c1ncnc2c1ncn2Cc1cccc(C(F)(F)F)c1,12 mg/kg
10,COc1cccc(Cn2cnc3c(N(C)C)ncnc32)c1,12.5 mg/kg
11,CN(C)c1ncnc2c1ncn2Cc1cccc(F)c1,8.4 mg/kg
12,CN(C)c1ncnc2c1ncn2Cc1cccs1,10 mg/kg
13,O=C1NC(=O)C(c2ccccc2)(c2ccccc2)N1 [PHENYTOIN],9.6 mg/kg
14,CN(C)c1ncnc2c1ncn2Cc1cccc(Br)c1,13 mg/kg
15,CN(C)c1ncnc2c1ncn2Cc1cccc(I)c1,11 mg/kg
16,CCN(C)c1ncnc2c1ncn2Cc1ccccc1,8 mg/kg
17,c1ccc(Cn2cnc3c(NC4CC4)ncnc32)cc1,8.6 mg/kg
18,CN(C)c1ncnc2c1ncn2Cc1cc(Cl)cc(Cl)c1,7 mg/kg
19,CN(C)c1ncnc2c1ncn2Cc1ccccc1N,20 mg/kg
20,CN(C)c1ncnc2c1ncn2Cc1ccccc1[N+](=O)[O-],25 mg/kg
21,CN(C)c1ncnc2c1ncn2Cc1ccco1,18 mg/kg

# Test system: Rattus norvegicus
# Experiment: Ability to protect Sprague-Dawley male rats against maximal electroshock-induced seizures (MES) intraperitoneally; Inhibition at 12.5 mg/kg
# Assay type: functional
# Details: ip, route intraperitoneal
# Method in brief: as §1
row,SMILES,inhibition in vivo at 12.5 mg/kg
1,CN(C)c1ncnc2c1ncn2-c1ccccc1,0%

# Test system: Rattus norvegicus
# Experiment: Ability to protect Sprague-Dawley male rats against maximal electroshock-induced seizures (MES) intraperitoneally. Inhibition at 25 mg/kg
# Assay type: functional
# Details: ip, route intraperitoneal
# Method in brief: as §1
row,SMILES,inhibition in vivo at 25 mg/kg
1,c1ccc(Cn2cnc3c(N4CCC4)ncnc32)cc1,17%
2,Oc1ncnc2c1ncn2Cc1ccccc1,17%
3,CN(C)c1ncnc2c1ncn2Cc1ccc(Cl)c(Cl)c1,0%
4,CN(C)c1ncnc2c1ncn2CCc1ccccc1,33%
5,CN(C)c1ncnc2c1ncn2Cc1cccc(O)c1,0%
6,Cc1ccc(Cn2cnc3c(N(C)C)ncnc32)cc1,0%
7,CN(C)c1ncnc2c1ncn2CC1CCCCC1,0%
8,CN(C)c1ncnc2c1ncn2C,33%
9,C[C@H](c1ccccc1)n1cnc2c(N(C)C)ncnc21,33%
10,CN(C)c1ncnc2c1ncn2Cc1ccc(O)cc1,0%
11,c1ccc(Cn2cnc3c(Nc4ccccc4)ncnc32)cc1,0%
12,CSc1ncnc2c1ncn2Cc1ccccc1 [9-BENZYL-6-METHYLSULFANYL-9H-PURINE],30%
13,CN(C=O)c1ncnc2c1ncn2Cc1ccccc1,0%
14,OCCNc1ncnc2c1ncn2Cc1ccccc1,84%
15,CC(C)N(C)c1ncnc2c1ncn2Cc1ccccc1,17%
16,CN(C)c1ncnc2c1ncn2Cc1ccc(Cl)cc1,0%
17,COc1ccccc1Cn1cnc2c(N(C)C)ncnc21,0%
18,CN(c1ncnc2c1ncn2Cc1ccccc1)C1CCCC1,17%
19,CN(C)c1ncnc2c1ncn2Cc1cccc(C#N)c1,17%
20,CN(C)c1ncnc2c1ncn2Cc1ccc(F)cc1,33%
21,CN(C)c1ncnc2c1ncn2Cc1cccc([N+](=O)[O-])c1,17%
22,COc1ccc(Cn2cnc3c(N(C)C)ncnc32)cc1,0%
23,Nc1ncnc2c1ncn2Cc1ccccc1 [9-BENZYL-9H-ADENINE],33%
24,CN(C)c1ncnc2c1ncn2Cc1ccc([N+](=O)[O-])cc1,0%
25,CN(C)c1ncnc2c1ncn2Cc1ccccc1Cl,84%
26,C[C@@H](c1ccccc1)n1cnc2c(N(C)C)ncnc21,33%
27,CN(C)c1ncnc2c1ncn2Cc1cccc(OCc2ccccc2)c1,33%
28,c1ccc(Cn2cnc3cncnc32)cc1 [9-BENZYL-9H-PURINE],33%
29,CN(C)c1ncnc2c1ncn2Cc1ccc(C#N)cc1,0%

# Species on record: Rattus norvegicus
# Experiment: Ability to protect Sprague-Dawley male rats against maximal electroshock-induced seizures (MES) perorally
# Assay type: functional
# Details: po
# Method in brief: as §2
row,SMILES,ED50
1,CN(C)c1ncnc2c1ncn2Cc1ccccc1,12 mg/kg
2,CNc1ncnc2c1ncn2Cc1ccccc1,12 mg/kg
3,COc1ncnc2c1ncn2Cc1ccccc1 [9-BENZYL-6-METHOXY-9H-PURINE],21 mg/kg
4,CN(C)c1ncnc2c1ncn2Cc1cccc(Cl)c1,18 mg/kg
5,O=C1NC(=O)C(c2ccccc2)(c2ccccc2)N1 [PHENYTOIN],20 mg/kg
6,CCN(C)c1ncnc2c1ncn2Cc1ccccc1,30 mg/kg
